# Laboratory results reported in PubChem BioAssay AID1263 (The Scripps Research Institute Molecular Screening Center, 2008).
# The other results are listed elsewhere or left out. Active and inactive are the calls of the source.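 How the source made its calls: active means triplicate mean inhibition exceeding the hit cutoff computed for the primary STAT1 screen (cut at about 35% in these data); inactive means the rest.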
# Assay: blockers of IFN-gamma STAT1 reporter activity – cell-based, HTS, luciferase reporter, confirmation (AID 1263);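 further: 0% = DMSO with IFN-gamma and 100% = 300 µM nifuroxazide with IFN-gamma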
# Details: NIH 3T3 STAT1-luciferase reporter, luminescence, at 5.5 µM, stronger effect = higher value
# Outline: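 System – NIH 3T3 STAT1-luciferase reporter cells · Dosing – one dose only · Repeats – three replicates · Read-out basis – % inhibition scaled between DMSO and nifuroxazide · Incubation – compound preincubation 1 h, IFN-gamma exposure 4 h, 37 °C, substrate 15 min · Also added – IFN-gamma stimulus, 3.0 ng/mL · Measured by – luciferase luminescence · Benchmarks – high control 300 µM nifuroxazide, low control DMSO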
row,Structure (SMILES),inhibition
1,C[C@@H]1C[C@@H]2O[C@H]2/C=C\C=C\C(=O)Cc2c(Cl)c(O)cc(O)c2C(=O)O1,61% (active)
2,Cc1ccc(C2=Nc3c(ccc4ccccc34)C(c3ccncc3)=NN2)cc1,60.4% (active)
3,CCOC(=O)N1CCN(C(=O)C2CCN(c3ncnc4c3sc3cccc(F)c34)CC2)CC1,41.5% (active)
4,CCOC(=O)C(=CNc1cccc(C)n1)C(=O)OCC,32.5% (inactive)
5,COc1ccc(C(=O)Nc2ccccc2C(=O)N/N=C/c2ccccc2OC)cc1,0.25% (inactive)
6,COc1ccc(C2CC(c3cccs3)=NN2c2nc(C)c(C(C)=O)s2)cc1OC (stereo not given),20.8% (inactive)
7,NS(=O)(=O)c1cccc(NC(=O)CSc2nc3ccccc3n2-c2ccccc2)c1,31.4% (inactive)
8,COC(=O)C1=CN(Cc2ccc(OC)c(OC)c2)C=C(C(=O)OC)C1c1cccs1,38.3% (active)
9,O=C(CCl)N(Cc1cccc([N+](=O)[O-])c1)c1cccc(Cl)c1,33.3% (inactive)
10,CCOC(=O)N1CCN(C(=O)CSc2nnc(-c3c[nH]c4ccccc34)n2CCOC)CC1,33.9% (inactive)
